Experimental findings from ChEMBL document CHEMBL3259704, “Second generation steroidal 4-aminoquinolines are potent, dual-target inhibitors of the botulinum neurotoxin serotype A metalloprotease and P. falciparum malaria” (J Med Chem, 2014) are described below.

Data set [1] addresses Botulinum neurotoxin type A (Clostridium botulinum) (UniProt P0DPI0). In words: Inhibition of Clostridium botulinum recombinant BoNT/A light chain using N-terminal acetylated, C-terminal aminated SNAP-25 (187-203) as substrate at 20 uM by reverse-phase HPLC analysis. In outline:
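Recombinant BoNT/A LC with SNAP-25 187–203 peptide substrate in 40 mM HEPES–0.05% Tween, pH 7.3, with 0.5 mg/mL BSA and 50 μM excess Zn, at 37 °C. Quenched with TFA; reverse-phase HPLC product/substrate peak areas give percent inhibition, run in duplicate.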

For data set [2], the target named is Botulinum neurotoxin type A (Clostridium botulinum, UniProt P0DPI0). In words: Inhibition of Clostridium botulinum recombinant BoNT/A light chain using N-terminal acetylated, C-terminal aminated SNAP-25 (187-203) as substrate by reverse-phase HPLC analysis. In short, it runs like this: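 Same HPLC LC cleavage assay (pH 7.3 HEPES/Tween, BSA, excess Zn, 37 °C). […] Ki comes from velocity versus substrate at several inhibitor levels, globally fit to a competitive model.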
Sequence of Botulinum neurotoxin type A (P0DPI0 2-448 limits assumed): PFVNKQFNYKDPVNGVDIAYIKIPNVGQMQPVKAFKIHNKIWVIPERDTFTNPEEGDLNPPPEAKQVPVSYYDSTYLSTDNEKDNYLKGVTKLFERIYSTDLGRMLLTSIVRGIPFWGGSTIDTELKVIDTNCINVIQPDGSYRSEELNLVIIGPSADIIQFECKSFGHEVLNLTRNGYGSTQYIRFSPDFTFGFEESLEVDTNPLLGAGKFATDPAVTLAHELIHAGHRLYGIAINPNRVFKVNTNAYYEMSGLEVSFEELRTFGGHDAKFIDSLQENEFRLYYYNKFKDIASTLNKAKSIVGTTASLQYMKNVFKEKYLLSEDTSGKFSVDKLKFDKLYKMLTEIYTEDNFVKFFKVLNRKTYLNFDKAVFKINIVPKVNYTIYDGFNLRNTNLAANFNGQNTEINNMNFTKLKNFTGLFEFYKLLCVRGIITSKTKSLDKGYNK

The subject of data set [3] is Plasmodium falciparum. In words: Antimalarial activity against CQ-resistant, MFQ-susceptible Plasmodium falciparum W2 clone Indochina 1 isolate assessed as inhibition of parasite proliferation by MSF assay. Type of data set: functional, organism-based. In outline:
(§1)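 SYBR Green I fluorescence (MSF) microtiter drug-sensitivity assay: malarial DNA content is the measure of in vitro parasite proliferation. Resistance index is the IC90 ratio of the resistant strain to D6.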

The subject of data set [4] is Plasmodium falciparum. In words: Antimalarial activity against CQ, MFQ-susceptible Plasmodium falciparum D6 clone Sierra 1/UNC isolate assessed as inhibition of parasite proliferation by MSF assay. Type of data set: functional, organism-based. In short, it runs like this:
as §1

In data set [5] the test system is Plasmodium falciparum. Description: Antimalarial activity against CQ, MFQ-resistant Plasmodium falciparum TM91C235 clone Southeast asian isolate assessed as inhibition of parasite proliferation by MSF assay. The data set is classed as functional, organism-based. In short, it runs like this:
as §1

A further data set has as its system HepG2. In words: Cytotoxicity against human HepG2 cells assessed as cell viability after 48 hrs by MTT assay. The data set is classed as cell-based. Particulars: HepG2, 48 h. A general note: Tetrazolium assays rely on reduction of a dye to a coloured formazan, in cell work by metabolically active cells.
A short description of data set [6]: Selectivity index, ratio of IC50 for human HepG2 cells to IC50 for CQ-resistant, MFQ-susceptible Plasmodium falciparum W2 clone Indochina 1 isolate. Type of data set: toxicity, cell-based. The note with it: read-out: Ratio IC50.
Data set [7] can be described thus: Selectivity index, ratio of IC50 for human HepG2 cells to IC50 for CQ, MFQ-susceptible Plasmodium falciparum D6 clone Sierra 1/UNC isolate. The note with it: read-out: Ratio IC50. Type of data set: toxicity, cell-based.
A short description of data set [8]: Selectivity index, ratio of IC50 for human HepG2 cells to IC50 for CQ, MFQ-resistant Plasmodium falciparum TM91C235 clone Southeast asian isolate. Type of data set: toxicity, cell-based. Particulars: read-out: Ratio IC50.
Data set [9] can be described thus: Half life in human liver microsomes. Type of data set: ADME. The note with it: liver microsomes. Background: Liver microsomes are a subcellular fraction often used to study metabolism.
Data set [10] can be described thus: Half life in mouse liver microsomes. Type of data set: ADME. Particulars: liver microsomes.
Data set [11] concerns Plasmodium falciparum. In words: Resistance index, ratio of IC50 for CQ, MFQ-resistant Plasmodium falciparum TM91C235 clone Southeast asian isolate to IC50 for CQ, MFQ-susceptible Plasmodium falciparum D6 clone Sierra 1/UNC isolate. Type of data set: functional.
The test system of data set [12] is Plasmodium falciparum. In words: Resistance index, ratio of IC50 for CQ-resistant, MFQ-susceptible Plasmodium falciparum W2 clone Indochina 1 isolate to IC50 for CQ, MFQ-susceptible Plasmodium falciparum D6 clone Sierra 1/UNC isolate. The data set is classed as functional.

Sequence of Botulinum neurotoxin type A (Clostridium botulinum) (P0DPI0 2-448 limits assumed): as above

Turning to `CC(=O)O[C@H]1C[C@H]2[C@@H]([C@H](OC(C)=O)C[C@@H]3C[C@H](N(C)C)CC[C@@]32C)[C@@H]2CC[C@H]([C@H](C)CCCNCCNc3ccnc4cc(Cl)ccc34)[C@@]12C`, the inhibition (in general, the relative decrease from the control value, in per cent) in [1] turned out to be 93.5%. Besides, the IC50 (as a rule, the midpoint of a concentration-inhibition curve) in data set [2] is 1020 nM; in the data set with Plasmodium falciparum [3] it was 19.7 nM; in the data set with Plasmodium falciparum [4], 42.3 nM; in the data set with Plasmodium falciparum [5] it was 32.4 nM; in the data set with HepG2, 14100 nM. Further, the figures for the selectivity ratio in data set [6], in data set [7] and in data set [8] were 714, 333 and 435, respectively. For the same compound, the half-life in [9] and in [10] was 1 h throughout. Moreover, the “Ratio IC50” value with Plasmodium falciparum [11] is given as 0.77; in the data set on Plasmodium falciparum [12], 47.
